High-throughput results from PubChem.
MC4R antag cAMP: MC4R antagonists of cAMP signaling, primary screen, cell-based, TR-FRET, antagonist arm of biased-ligand search | Melanocortin receptor 4 (Homo sapiens), P32245 | MC4R-expressing cells, MTII-stimulated cAMP, LANCE TR-FRET | inhibition, % at 6.5 µM | 360,000 tested, 0.48% active;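 active = inhibition above its plate's cutoff, the mean of tested wells on that plate plus 3 SD, cut at about 29% in these data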
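Assay system: human MC4R-expressing U2OS cells; reagent: Melanotan II stimulation of cells; dosing: 6.5 µM single dose; timing: compound 30 min, challenge 1 h, detection 1 h; signal: TR-FRET cAMP assay; replicates: one well per compound, no replicates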
EBI2 antag: EBI2 receptor antagonists, beta-arrestin recruitment, primary screen, cell-based, luminescence, 7a,25-OHC stimulation, uHTS. G-protein coupled receptor 183 (Homo sapiens), P32249. 7a,25-OHC stimulated. inhibition, % at 5 µM. 360,000 tested, 0.81% active. AID 651636, 2012; in the data active = inhibition above about 38%;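 note: enzyme fragment complementation signal reports receptor beta-arrestin coupling in cells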
Target sequence (P32249 whole entry, looked up, the tested form may be a part): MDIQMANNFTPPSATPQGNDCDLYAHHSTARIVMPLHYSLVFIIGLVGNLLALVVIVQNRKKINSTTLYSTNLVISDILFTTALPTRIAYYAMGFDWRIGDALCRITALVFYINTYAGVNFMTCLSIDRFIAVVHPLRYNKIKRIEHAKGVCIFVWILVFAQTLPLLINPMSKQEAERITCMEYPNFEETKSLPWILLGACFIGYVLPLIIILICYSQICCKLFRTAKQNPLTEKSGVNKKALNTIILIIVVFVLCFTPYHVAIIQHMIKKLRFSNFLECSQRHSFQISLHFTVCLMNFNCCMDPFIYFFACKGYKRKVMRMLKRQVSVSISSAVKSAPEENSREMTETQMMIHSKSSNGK
Myeloid diff MLP: induction of myeloid progenitor differentiation, primary screen, cell-based, flow cytometry, MLPCN library; ER-HoxA9 myeloid progenitors, lysozyme-GFP differentiation; calls only at 10 µM; 360,000 tested, 1% active;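 active = normalized GFP-positive differentiation at or above the plate's own cutoff, the solvent-only control mean plus 3 SD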;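 note: cells exposed to compound for four days before flow analysis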
MC4R ag barr: MC4R agonists recruiting beta-arrestin, primary screen, cell-based, luminescence, agonist arm of biased-ligand search; Melanocortin receptor 4 (Homo sapiens), P32245; U2OS MC4R beta-arrestin complementation; percent of melanotan II response, DMSO zero; activation, % at 8.9 µM; 360,000 tested, 0.98% active; AID 540308, 2011;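 active = activation above a per-plate cutoff, the mean activation of sample wells on that plate plus 3 SD, cut at about 8% in these data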
Granule exo inh: LAMP-1 surface exposure blockers, TALL-104 cells – cell-based, flow cytometry, MLPCN library, primary screen; 360,000 tested, 0.66% active; TALL-104 LAMP-1 surface exposure; cells stimulated with thapsigargin and PMA; inhibition, % at 10 µM;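 active = inhibition above about 55%, limit read from the data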
EBI2 antag conf: EBI2 antagonist hit retest, beta-arrestin, confirmation, cell-based, single concentration, luminescence, 7a,25-OHC stimulation; inhibition, % at 5 µM; 2,400 tested, 29% active; AID 651997, 2013; 7a,25-OHC antagonism; shares compounds with EBI2 antag;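 active = inhibition of at least 50%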
EBI2 agonist: EBI2 agonist activity of antagonist hits, confirmation, counter-screen for EBI2 antagonist project, cell-based, single concentration, agonist mode, luminescence. shares compounds with EBI2 antag. EBI2-expressing cells, 60 min; 0% vehicle, 100% 7α,25-dihydroxycholesterol control. activation, % at 5 µM. 2,400 tested, under 10 active. AID 652000, 2013;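 active = activation of at least 50%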
bGal counter: E. coli beta-galactosidase enzyme inhibition, confirmation, counter-screen for EBI2 antagonist project, biochemical, luminescence, single concentration. 2,400 tested, 1% active. inhibition, % at 5 µM. shares compounds with EBI2 antag. purified beta-galactosidase, luminescent Galacton Star, 15 min;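 active = replicate-average signal at least 3 plate SD below neutral wells, shown as high inhibition, flagging enzyme-inhibiting false positives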;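 note: higher means stronger loss of beta-gal luminescence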
Hits are given with their value; . = inactive; ? = inconclusive; / = no result given; ! = not confirmed by another sample. The list is not random: actives were taken first. Their share in the collection is about 3.7%.

SMILES	MC4R antag cAMP	EBI2 antag	Myeloid diff MLP	MC4R ag barr	Granule exo inh	EBI2 antag conf	EBI2 agonist	bGal counter
COc1ccc(OCC(=O)N2CCN(c3nnc(-c4ccc(C)cc4)c4ccccc34)CC2)cc1	.	96	.	.	.	83	.	.
O=C(Nc1ccnn1C1CCN(C/C=C/c2ccccc2)CC1)c1ccccc1Cl	.	.	.	.	.	/	/	/
O=C(CN1C(=O)c2cccnc2Oc2ccc(Cl)cc21)NC1CCCCC1	.	.	.	.	.	/	/	/
CC(C)C[C@H]1CNC(=S)N1C[C@H]1CCCN1C[C@H](CC(C)C)N1C[C@H](Cc2ccc(O)cc2)N(CC2CCCCC2)C1=S	/	61	?	/	.	.	.	.
CC(Nc1n[nH]c(=O)[nH]c1=O)C(=O)N/N=C/c1cccs1 (stereo not given)	.	.	.	.	.	/	/	/
COc1cc(/C=C2/CCCC(C(=O)C(F)(F)F)=C2O)ccc1O	.	.	.	.	.	/	/	/
CCOc1ccc(CCN2C(=S)N([C@@H](CC(C)C)CN3CCC[C@@H]3CN3C(=S)NC[C@@H]3CC(C)C)C[C@@H]2Cc2ccc(O)cc2)cc1	/	47	.	/	.	.	.	.
Cc1cc(C)cc(NC(=O)Cn2nnc(C(=O)NCCc3ccccc3)c2N)c1	.	.	?	.	.	/	/	/
CCSc1nnc(NC(=O)CN2C(=O)N(C)C3(CCCCC3)C2=O)s1	.	.	.	.	.	/	/	/
C=CCOc1ccc(/C=C/C(=O)N2CCCN(S(=O)(=O)c3c(C)noc3C)CC2)cc1	.	62.8	.	.	.	.	.	.
C=C(C)C(=O)Nc1nnc(-c2ccccc2C)s1	.	.	.	.	.	/	/	/
Cc1ccc(NC2=CC(=O)CC(c3ccccc3)C2)cc1 (stereo not given)	.	55	?	.	.	.	.	.
O=C(c1ccc2ccccc2c1)N1CCN(c2ccc(O)cc2)CC1	.	57.0	.	.	.	.	.	.
O=C(c1ccc(-n2cccn2)cc1)N1CCN(c2ncccc2C(F)(F)F)CC1	.	87	.	.	.	80	.	.
CC(C)/C=N/Nc1nc(-c2ccc(Br)cc2)cs1	.	.	.	.	.	/	/	/
COc1cccc(/C=N/Nc2ccc(Cl)nn2)c1OC	.	.	.	.	.	/	/	/
COc1ccc2cc(C(c3nnnn3C3CCCC3)N3CCCCCC3)c3nnnn3c2c1 (stereo not given)	.	60	.	.	.	.	.	.
Cc1nn(-c2ccccc2)c(C)c1/C=N/NC(=O)c1cc(-c2ccc(Cl)s2)[nH]n1	.	52	?	.	.	.	.	.
COc1ccc(NC(=S)N2CCC(c3ccc(C)cc3)C2)cc1 (stereo not given)	.	46	.	.	.	.	.	.
CC(C)CCNC(=O)C12CN(Cc3ccccc3)CC1C(c1ccc([N+](=O)[O-])cc1)=NO2 (stereo not given)	.	.	.	.	.	/	/	/
Cc1cccc(NC(=O)C2CCN(C(=O)c3ccc(Cl)cc3)CC2)n1	.	46.2	.	.	.	.	.	.
C=CCC1(CC=C)CCCN1C(=O)C1CCC(=O)N(CCc2ccccc2)C1 (stereo not given)	.	46	.	.	.	.	.	.
CCOC(=O)C1=C(O)/C(=C/c2ccccn2)SC1=Nc1ccc(Cl)cc1	.	88	.	.	.	86	.	.
Oc1ccccc1-c1nc(NCc2cccnc2)c2ccccc2n1	.	.	.	.	.	/	/	/
CCC(NC(=S)NC1CCCCC1)c1ccc(C)cc1 (stereo not given)	.	.	.	.	.	/	/	/
SMILES	MC4R antag cAMP	EBI2 antag	Myeloid diff MLP	MC4R ag barr	Granule exo inh	EBI2 antag conf	EBI2 agonist	bGal counter
CN(C)c1ccc(-c2noc(C3CCN(C(=O)Nc4ccc(Cl)cc4)CC3)n2)cc1	.	82	.	.	.	57	.	.
COc1ccc2[nH]c(=O)c(C(c3nnnn3C3CCCC3)N(C)C3CCCCC3)cc2c1 (stereo not given)	.	62	.	.	.	.	.	.
O=C(NCc1ccc(Cl)cc1)C1CCN(S(=O)(=O)c2ccccc2)CC1	.	65	.	.	.	.	.	.
CC(NS(=O)(=O)c1ccc(Cl)cc1)C(=O)N1CCOCC1 (stereo not given)	.	.	.	.	.	/	/	/
Cc1nnc2ccc(-c3ccc(NS(=O)(=O)c4ccc(Cl)s4)cc3)nn12	.	.	.	.	.	/	/	/
CCCCCN(C(=O)CCC(=O)OCc1cccc(C)c1)c1c(N)n(CCCC)c(=O)[nH]c1=O	.	.	.	.	.	/	/	/
CCOC(=O)C1(C)CCCN(C(=O)Cc2ccc3ccccc3c2)C1 (stereo not given)	.	.	.	.	.	/	/	/
CC(C)NC(=O)c1cc(C(=O)c2cc(Cl)ccc2O)coc1=N	.	.	.	.	.	/	/	/
CCCCCCCNC(=O)C1(CC2CC(c3ccc(Cl)cc3)=NO2)CCN(C(=O)Cc2ccc(F)cc2)CC1 (stereo not given)	.	.	.	.	.	/	/	/
O=C(O)c1ccc2c(c1)OCCOCCOCCOCCOCCO2	.	.	.	.	.	/	/	/
CC(C)N(C(C)C)S(=O)(=O)c1ccc(NC(=O)c2cnccn2)cc1	.	.	.	.	.	/	/	/
O=c1n(Cc2ccccc2)c2cc(Cl)cnc2n1Cc1ccccc1	.	71	.	.	.	50	.	.
